# Assay outcomes from PubChem BioAssay.
# TRPN1 ag = zebrafish TRPN1 (NompC) channel agonism; HEK293 zebrafish TRPN1-YFP, Fluo-8 calcium fluorescence; 100% = response to 87 µM carbachol; activation, % at 3 µM; actives 0.18% (n = 220,000); AID 1424;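 active = activation above its plate's cutoff, the mean activation of test wells on that plate plus 3 SD, cut at about 19% in these data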;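 note: 0% = DMSO alone and 100% = 87 µM carbachol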
#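 Assay system: Zebrafish TRPN1-YFP in HEK293 cells | Incubation: Dye loading 1 h at 37 °C, then 30 min room temperature | Measured by: Kinetic Fluo-8 fluorescence, ex 470-495, em 515-575 nm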
# CRFBP-R2 block = CRF-BP/CRF-R2 complex antagonism | HEK293 CRF-R2/CRF-BP, CRF-induced calcium fluorescence | inhibition, % at 11.8 µM | actives 0.59% (n = 350,000);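 active = inhibition of the ligand-induced calcium signal above about 50% at the single tested concentration, limit read from the data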
# CRFBP-R2 agonist = CRF-BP/CRF-R2 complex agonism | actives 0.46% (n = 350,000) | activation, % at 13.2 µM | HEK293 CRF-R2/CRF-BP, calcium dye fluorescence (FLIPR); percent of saturating CRF peptide response;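 active = activation of at least 50%, plus an integration ratio under a set limit after plate pattern correction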;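 note: plate controls were neutral control wells without compound for no effect and CRF at EC100 for full effect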
# TRPML3 agonist = agonists of human TRPML3 channel; activation, % at 3 µM; HEK293 TRPML3-YFP, Fluo-8 calcium fluorescence; 100% = the carbachol control signal; AID 1448; Q8TDD5; actives 0.29% (n = 220,000);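 active = activation above its plate's cutoff, the mean activation of the plate's test wells plus 3 SD, cut at about 12% in these data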;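 note: 0% = DMSO only wells and 100% = carbachol wells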
# Target sequence (Q8TDD5 whole entry, looked up): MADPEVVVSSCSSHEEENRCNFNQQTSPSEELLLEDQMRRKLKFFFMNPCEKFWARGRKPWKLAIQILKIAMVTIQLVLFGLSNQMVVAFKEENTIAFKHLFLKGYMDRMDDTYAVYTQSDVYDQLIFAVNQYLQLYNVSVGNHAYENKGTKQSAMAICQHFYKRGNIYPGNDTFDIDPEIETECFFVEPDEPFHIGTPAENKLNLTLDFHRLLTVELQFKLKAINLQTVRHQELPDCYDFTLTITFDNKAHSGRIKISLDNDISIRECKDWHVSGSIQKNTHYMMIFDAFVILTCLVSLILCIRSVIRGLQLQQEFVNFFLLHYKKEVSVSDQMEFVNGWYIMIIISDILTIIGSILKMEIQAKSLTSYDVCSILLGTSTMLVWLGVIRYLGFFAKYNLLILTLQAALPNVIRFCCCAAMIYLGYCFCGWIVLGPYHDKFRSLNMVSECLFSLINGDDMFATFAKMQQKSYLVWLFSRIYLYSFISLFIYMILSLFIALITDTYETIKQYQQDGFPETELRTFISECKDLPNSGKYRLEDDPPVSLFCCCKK
#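 Test system – HEK293 line with stable expression of human TRPML3-YFP channel · Control set – carbachol 87 µM final as high control (100%), DMSO as low control (0%) · Signal – Fluo-8 calcium dye fluorescence, ex 470-495, em 515-575 nm · Incubation – 1-h 37 °C dye load, 5-s basal, 120-s post-compound reads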
# GPR7 antagonist = blocks human GPR7 receptor signaling. inhibition, % at 4.4 µM. AID 1861. GPR7-expressing cells, fluorescence antagonist assay. P48145. actives 1.1% (n = 290,000); in the data active = inhibition above about 16%, passing the limit was not always enough;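 note: cells stimulated with the agonist NPW; 0% = agonist with vehicle and 100% = vehicle without agonist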
# * hit, by the source's call; x = not tested or not shown. Most compounds without a hit are left out; they make up all but 2% or so of the library.
SMILES,TRPN1 ag,CRFBP-R2 block,CRFBP-R2 agonist,TRPML3 agonist,GPR7 antagonist
Cc1noc(C)c1COC(=O)c1cccc(S(=O)(=O)N2c3ccccc3CC2C)c1 (configuration not stated),1,56*,18,5,3
O=C(NCCSc1ccccn1)c1ccc(Cl)cc1,0,-10,2,0,2
O=C(c1c[nH]c2ccccc12)N1CCN(Cc2ccccc2)CC1,2,16,-2,0,18*
O=C(COc1ccc(Cl)cc1Cl)N1CCNC1=O,x,21,-2,x,x
O=[N+]([O-])c1ccc(Cl)c(CN2CCN(c3ncccn3)CC2)c1,x,5,0,x,-9
COc1ccc(CC(=O)OCC(=O)c2c[nH]c3ccccc23)cc1,x,8,1,x,x
ClC1(Cl)CC1CSc1nnc(-c2ccncc2)o1 (configuration not stated),x,5,0,x,9
O=C(CSc1nnnn1-c1ccc(Cl)cc1)Nc1cccnc1Cl,2,24,-1,1,-12
C=CCn1c(COc2ccccc2)nnc1SCc1ccc(C#N)cc1,1,0,-4,1,6
CC1CCN(S(=O)(=O)c2ccc(Cl)cc2)CC1,1,7,-1,10,-3
COc1ccc(N(CC(=O)NCc2cccnc2)S(=O)(=O)c2ccccc2[N+](=O)[O-])c(OC)c1,0,0,-1,1,1
COC(=O)C1CC(Cl)CN1c1ncc(C(F)(F)F)cc1Cl (configuration not stated),-1,52*,-2,0,-9
CNC[C@@H]1Oc2ccc(NC(=O)Nc3c(C)noc3C)cc2CC(=O)N([C@H](C)CO)C[C@H]1C,x,2,1,x,x
COc1ccc(OCC(=O)N2CCN(c3nnc(-c4ccc(C)cc4)c4ccccc34)CC2)cc1,-1,13,2,0,-7
O=[N+]([O-])c1ccc(O)c(Nc2ncnc3ccccc23)c1,-1,63*,42,1,0
O=C(COC(=O)c1ccccc1C(=O)c1ccc(Cl)c([N+](=O)[O-])c1)NC1CC1,-1,52*,-6,0,-4
O=C(CCS(=O)(=O)Cc1ccccc1F)NCCc1ccc(Cl)cc1,x,5,-1,x,6
CC1=CSC2=NS(=O)(=O)CCN12,0,12,5,0,-6
COc1cc(C(=O)NC2CC(C)(C)Cc3c2cnn3-c2ccccc2)cc(OC)c1OC (configuration not stated),x,57*,0,x,-10
O=C(NC(=S)Nc1cccc([N+](=O)[O-])c1)C1CCCC1,x,-6,0,x,20*
CCN(CC)S(=O)(=O)c1cccc(C(=O)Nc2ccc3c(c2)OCO3)c1,2,55*,-2,2,-12
Cc1ccccc1Cn1ccc(NC(=O)c2cc3ncc(Br)cn3n2)n1,8,66*,-1,2,-1
COc1ccc(NC(=O)/C(C#N)=C\c2ccc(N3CCOCC3)o2)cc1,49*,-279,223*,40*,10
CCN1CCSc2ccc(C(=O)NCc3ccccc3F)cc21,x,-317,280*,x,-5
COCCCNCCCCOc1ccc(Br)cc1Cl,1,3,-2,0,1
SMILES,TRPN1 ag,CRFBP-R2 block,CRFBP-R2 agonist,TRPML3 agonist,GPR7 antagonist
C#CCOCCOCCOCCNc1nc(N2CCN(C(=O)CCCCCCCCCCNC(=O)[C@H](CCCCN)n3cc(CCO)nn3)CC2)nc(N2CCN(C(=O)CCCCCCCCCCNC(=O)[C@H](CCCCN)n3cc(C[C@@H](C)CC)nn3)CC2)n1,x,-145,146*,x,x
FC(F)(F)c1cccc(NC(=S)NCc2ccccn2)c1,0,16,-3,-1,20*
COc1ccc(OC)c(CN2CCN(C(=O)c3cccc(S(=O)(=O)Nc4ccc(F)cc4)c3)CC2)c1,x,2,-3,x,x
CCCN1C2CCCC1CC(NC(=O)c1ccc(C(C)(C)C)cc1)C2 (configuration not stated),x,2,-2,x,0
O=C(NC(Nc1ncc(S(=O)(=O)c2ccc([N+](=O)[O-])cc2)s1)(C(F)(F)F)C(F)(F)F)c1ccc(Cl)cc1,15,62*,34,1,14
CCOc1ccc(NC(=O)CCCN2C(=O)C(c3ccccc3)Oc3cccnc32)cc1 (configuration not stated),x,57*,-1,x,4
